Source: ChEMBL document CHEMBL1140695, “Endomorphin-2 with a beta-turn backbone constraint retains the potent micro-opioid receptor agonist properties” (J Med Chem, 2008)

Columns and labels:
[1] = biological target: Mu-type opioid receptor (Rattus norvegicus) (UniProt P33535); assay: Agonist activity at mu opioid receptor in rat brain assessed as maximal stimulation of [35S]GTP-gamma-S binding relative to basal level; type: functional, tissue-based
Procedure, shortened: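 [35S]GTPγS binding in rat brain membrane fractions, reversal tested with naloxone 1 µM.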

[2] = Stability in rat brain assessed as half life; type: ADME, tissue-based
Procedure, shortened: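 Peptides incubated in rat brain homogenate lacking cerebellum. Digestion mixtures analysed by RP-HPLC; velocity constants and half-lives calculated assuming pseudo-first-order kinetics.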

Mu-type opioid receptor [3] = biological target: Mu-type opioid receptor (Rattus norvegicus, UniProt P33535); assay: Displacement of [3H]DAMGO from mu opioid receptor in Wistar rat brain after 45 mins
Chain of Mu-type opioid receptor (Rattus norvegicus, UniProt P33535) (P33535 whole entry): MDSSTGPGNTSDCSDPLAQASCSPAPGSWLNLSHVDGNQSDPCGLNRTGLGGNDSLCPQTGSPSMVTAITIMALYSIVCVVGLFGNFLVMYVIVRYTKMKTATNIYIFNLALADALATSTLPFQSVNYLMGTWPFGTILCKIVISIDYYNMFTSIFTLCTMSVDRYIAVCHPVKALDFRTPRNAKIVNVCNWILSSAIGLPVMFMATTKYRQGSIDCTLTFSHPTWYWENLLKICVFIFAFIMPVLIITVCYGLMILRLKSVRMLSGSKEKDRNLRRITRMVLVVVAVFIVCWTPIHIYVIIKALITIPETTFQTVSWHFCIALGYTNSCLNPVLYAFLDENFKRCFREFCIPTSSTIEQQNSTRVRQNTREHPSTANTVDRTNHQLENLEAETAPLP
Procedure, shortened: (§1)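 Radioligand binding on a crude membrane fraction of Wistar rat forebrain.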

[4] = biological target: Delta-type opioid receptor (Rattus norvegicus, UniProt P33533); assay: Displacement of [3H]deltorphin 2 from delta opioid receptor in Wistar rat brain after 45 mins; procedure, shortened: as §1
Chain of Delta-type opioid receptor (P33533 whole entry): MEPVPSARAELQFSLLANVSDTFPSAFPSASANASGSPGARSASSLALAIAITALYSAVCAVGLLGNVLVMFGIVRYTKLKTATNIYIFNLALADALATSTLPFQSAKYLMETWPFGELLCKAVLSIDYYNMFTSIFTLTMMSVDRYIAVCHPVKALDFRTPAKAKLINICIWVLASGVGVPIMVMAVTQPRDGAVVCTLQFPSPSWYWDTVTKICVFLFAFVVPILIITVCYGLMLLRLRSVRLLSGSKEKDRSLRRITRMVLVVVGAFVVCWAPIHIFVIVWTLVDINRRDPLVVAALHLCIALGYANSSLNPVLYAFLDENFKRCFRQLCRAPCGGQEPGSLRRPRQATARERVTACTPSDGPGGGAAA

Mu-type opioid receptor [5] = biological target: Mu-type opioid receptor (Mus musculus, UniProt P42866); assay: Agonist activity at mu opioid receptor in NMRI mouse vas deferens assessed as inhibition of electrically-stimulated muscle contraction; type: functional, tissue-based
Chain of Mu-type opioid receptor (Mus musculus, UniProt P42866) (P42866 whole entry): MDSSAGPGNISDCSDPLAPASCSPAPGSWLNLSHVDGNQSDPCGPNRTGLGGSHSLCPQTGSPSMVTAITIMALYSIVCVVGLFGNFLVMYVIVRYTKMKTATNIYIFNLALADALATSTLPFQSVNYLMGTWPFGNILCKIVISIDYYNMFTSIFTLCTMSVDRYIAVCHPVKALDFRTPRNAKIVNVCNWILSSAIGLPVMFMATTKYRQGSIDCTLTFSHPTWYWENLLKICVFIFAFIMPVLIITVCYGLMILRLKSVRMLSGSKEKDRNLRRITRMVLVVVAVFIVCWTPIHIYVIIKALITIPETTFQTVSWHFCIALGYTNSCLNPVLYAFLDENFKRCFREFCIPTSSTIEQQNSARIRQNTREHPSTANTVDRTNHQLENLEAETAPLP
Procedure, shortened: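 Mouse vas deferens preparation; agonist potency. Values are means ± S.E.M of 3–7 independent duplicate experiments.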

[6] = biological target: Mu-type opioid receptor (Homo sapiens) (UniProt P35372); settings: CHO
Chain of Mu-type opioid receptor (Homo sapiens) (P35372 whole entry): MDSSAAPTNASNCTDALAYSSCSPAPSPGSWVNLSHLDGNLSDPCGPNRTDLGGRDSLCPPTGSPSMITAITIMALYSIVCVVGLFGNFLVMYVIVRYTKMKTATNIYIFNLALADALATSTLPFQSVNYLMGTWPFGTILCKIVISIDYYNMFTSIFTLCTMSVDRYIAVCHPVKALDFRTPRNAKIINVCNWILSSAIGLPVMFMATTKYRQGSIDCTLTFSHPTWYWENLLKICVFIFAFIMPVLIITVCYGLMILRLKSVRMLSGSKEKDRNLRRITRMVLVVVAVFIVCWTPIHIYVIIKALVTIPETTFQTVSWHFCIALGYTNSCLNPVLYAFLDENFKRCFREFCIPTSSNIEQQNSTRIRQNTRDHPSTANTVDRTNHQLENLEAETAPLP

[7] = biological target: Mu-type opioid receptor (Rattus norvegicus) (UniProt P33535); settings: Brain

Chain of Mu-type opioid receptor (Rattus norvegicus) (P33535 whole entry): as the sequence (P33535 whole entry) above

SMILES | Emax [1] [%] | half-life [2] [h] | Ki (Mu-type opioid receptor [3]) [nM] | Ki [4] [nM] | IC50 (Mu-type opioid receptor [5]) [nM] | Log10ED50 [6] | Log10ED50 [7]
C[C@@H](NC(=O)[C@@H](N)Cc1ccc(O)cc1)C(=O)NCC(=O)N(C)[C@@H](Cc1ccccc1)C(=O)NCCO | 169 |  |  |  |  |  | 
NC(=O)[C@H](Cc1ccccc1)NC(=O)CN1Cc2ccccc2C[C@]2(CCCN2C(=O)[C@@H](N)Cc2ccc(O)cc2)C1=O | 134 | > 24 | 0.0293 | > 10 | 49.8 | 6.88 | 6.74
NC(=O)[C@H](Cc1ccccc1)NC(=O)CN1Cc2ccccc2C[C@@]2(CCCN2C(=O)[C@@H](N)Cc2ccc(O)cc2)C1=O |  | > 24 | 8.73 | 2.31 |  |  | 
NC(=O)[C@H](Cc1ccccc1)NC(=O)CN1Cc2ccccc2C[C@@H](NC(=O)[C@@H](N)Cc2ccc(O)cc2)C1=O |  | 3.3 | 2.25 | 2.96 |  |  | 
CN1CC[C@]23c4c5ccc(O)c4O[C@H]2[C@@H](O)C=C[C@H]3[C@H]1C5 | 134 |  |  |  |  |  | 
NC(=O)[C@H](Cc1ccccc1)NC(=O)[C@H](Cc1ccccc1)NC(=O)[C@@H]1CCCN1C(=O)[C@@H](N)Cc1ccc(O)cc1 [ENDOMORPHIN 2] |  | 0.0633 |  |  |  |  | 
NC(=O)[C@H](Cc1ccccc1)NC(=O)CN1Cc2ccccc2C[C@H](NC(=O)[C@@H](N)Cc2ccc(O)cc2)C1=O |  | 0.0117 | 0.373 | 0.778 |  |  | 
